Assay results: PMC2819025 (Biochemistry, 2010)
No end group written: not given here. rhodamine = not defined here

Tests used:
par3-PDZ3 [1] = conditions: read-out: Kd for par3-PDZ3; reported value; ref [16]; cited from earlier work
par3-PDZ3 [2] = target: par3-PDZ3 (Mus musculus, UniProt Q99NH2); test: Fluorescence polarization titration of rhodamine-labeled peptides with par3-PDZ3; type: binding, M. musculus; conditions: rhodamine labeled peptide
In short: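 Mouse par3-PDZ3 (residues 581–689) was expressed in E. coli SG13009 with a cleavable N-terminal His8 tag, purified by Ni2+ affinity, TEV-cleaved and cation-exchange purified. Increasing par3-PDZ3 was titrated into 100nM N-terminally rhodamine-labelled synthetic peptide in 50mM HEPES, 100mM NaCl, 1mM DTT, 1mM EDTA, pH 7.4, 298K (ex 562nm/em 582nm). Kd came from fitting a single-site hyperbolic binding equation.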

[3] = target: par3-PDZ3 (residues 581 to 689 of M. musculus par3) (M. musculus, UniProt Q99NH2 581-689); test: fluorescence polarisation
Chain of par3-PDZ3 (residues 581 to 689 of M. musculus par3) (Q99NH2 581-689): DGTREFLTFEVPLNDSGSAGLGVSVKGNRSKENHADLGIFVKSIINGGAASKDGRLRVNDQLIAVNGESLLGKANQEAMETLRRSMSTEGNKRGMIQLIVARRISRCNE

Chain of par3-PDZ3 (Mus musculus, UniProt Q99NH2) (Q99NH2 581-689): as above

For DEDQHSQITKVcoo-, the Kd (par3-PDZ3 [1]) is listed as 19 µM.

In the case of QHSQITKVcoo-, the “interaction with par3-PDZ3 (detected or not)” value (par3-PDZ3 [2]) is reported as “failed to detect any interaction”.

B1: rhodamine-labeled VE-Cad (773-784) (peptide)
peptide: rhodamine-LYGSDPQEELII
modifications: reading uncertain
B1 showed a Kd [3] of 6 µM.

B2: rhodamine-labeled VE-Cad (773-784) Y774A (peptide, UniProt P55284 773-784, looked up)
peptide: rhodamine-LAGSDPQEELII
modifications: reading uncertain
B2: binds [3].
